In ChEMBL document CHEMBL1177889, “Synthesis of novel peptidomimetics as inhibitors of protozoan cysteine proteases falcipain-2 and rhodesain” (Eur J Med Chem, 2010):

Tests used:
[1] = molecular target: T1, Falcipain 2 (Plasmodium falciparum) (UniProt Q9N6S8); assay: Inhibition of Plasmodium falciparum falcipain-2 at 30 uM after 10 to 15 min
T1 sequence (whole entry): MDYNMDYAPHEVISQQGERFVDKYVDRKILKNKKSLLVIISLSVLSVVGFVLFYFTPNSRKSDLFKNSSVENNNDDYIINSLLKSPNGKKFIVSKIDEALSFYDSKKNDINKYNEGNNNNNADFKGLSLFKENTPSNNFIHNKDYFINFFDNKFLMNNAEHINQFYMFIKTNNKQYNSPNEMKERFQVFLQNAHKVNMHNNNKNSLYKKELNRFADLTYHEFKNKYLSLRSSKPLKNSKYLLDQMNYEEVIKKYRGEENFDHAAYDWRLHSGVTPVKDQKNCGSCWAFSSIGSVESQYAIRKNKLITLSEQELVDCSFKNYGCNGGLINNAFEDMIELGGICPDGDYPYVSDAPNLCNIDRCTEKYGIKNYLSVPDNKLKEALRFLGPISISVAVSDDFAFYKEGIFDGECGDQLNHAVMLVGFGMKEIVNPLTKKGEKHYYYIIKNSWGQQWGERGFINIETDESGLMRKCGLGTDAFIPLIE
Method in brief: (§1)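 Single-concentration screen with Cbz-Phe-Arg-AMC at 40 µM (FP-2) or 10 µM (rhodesain). Hydrolysis product release read continuously over 10 min. DMSO served as negative control and E-64 as positive control. Inhibition expressed as percent versus DMSO.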

[2] = molecular target: Rhodesain (Trypanosoma brucei rhodesiense, UniProt Q95PM0); assay: Inhibition of Trypanosoma brucei rhodesiense rhodesain after 10 to 15 mins
Chain of Rhodesain (Q95PM0 whole entry): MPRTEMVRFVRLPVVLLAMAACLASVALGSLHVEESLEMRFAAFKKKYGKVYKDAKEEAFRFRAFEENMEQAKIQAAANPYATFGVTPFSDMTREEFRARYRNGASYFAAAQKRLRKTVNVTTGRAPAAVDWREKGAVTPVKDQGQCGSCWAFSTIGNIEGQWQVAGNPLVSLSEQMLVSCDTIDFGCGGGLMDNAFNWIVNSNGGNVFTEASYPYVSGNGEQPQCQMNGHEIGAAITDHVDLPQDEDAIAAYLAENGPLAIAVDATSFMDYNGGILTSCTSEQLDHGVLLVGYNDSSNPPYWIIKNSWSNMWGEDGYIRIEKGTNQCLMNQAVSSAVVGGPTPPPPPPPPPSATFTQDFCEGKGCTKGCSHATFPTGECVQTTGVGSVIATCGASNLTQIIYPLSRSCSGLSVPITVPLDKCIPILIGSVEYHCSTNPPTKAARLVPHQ
Method in brief: (§2)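 Recombinant enzymes, FP-2 expressed in E. coli. Run in 50 mM sodium acetate pH 5.5 with 10 mM DTT. Substrate Cbz-Phe-Arg-AMC at 40 µM for FP-2 and 10 µM for rhodesain. Fluorescence (ex 365/em 460) followed continuously for 10–15 min at room temperature. Kiapp taken from Dixon plots and corrected to Ki using Km 21.5 µM (FP-2) or 0.9 µM (rhodesain). Each assay run twice.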

[3] = tested on: Plasmodium falciparum; assay: Antiplasmodial activity against Plasmodium falciparum FCBR infected in human RBC; type: functional, organism-based; conditions: FCBR/Columbia
[4] = molecular target: T2, Falcipain 2 (Plasmodium falciparum, UniProt Q9N6S8); assay: Inhibition of Plasmodium falciparum falcipain-2 after 10 to 15 min; method in brief: as §2
T2 sequence (Q9N6S8 whole entry): T1 sequence (whole entry)

[5] = tested on: Trypanosoma brucei brucei; assay: Antitrypanosomal activity against Trypanosoma brucei brucei TC 221 after 48 hrs by alamar blue assay; conditions: TC 221, 48 h
[6] = molecular target: Rhodesain (Trypanosoma brucei rhodesiense) (UniProt Q95PM0); assay: Inhibition of Trypanosoma brucei rhodesiense rhodesain at 100 uM after 10 to 15 mins; method in brief: as §1
Chain of Rhodesain (Trypanosoma brucei rhodesiense) (Q95PM0 1-450): as the sequence (Q95PM0 whole entry) above

| SMILES | inhibition [1] [%] | Ki [2] [µM] | IC50 [3] [µM] | Ki [4] [µM] | IC50 [5] [µM] | inhibition [6] [%] |
| --- | --- | --- | --- | --- | --- | --- |
| O=C(CN1C(=O)[C@@H](COC(=O)Nc2ccc(Cl)cc2C(F)(F)F)N=C(c2ccccc2)c2ccccc21)N[C@H]1CC(=O)O[C@@H]1OCc1ccccc1 | > 50 | 0.8 | 49.5 | 8.9 |  |  |
| NCCCC(N)(C(=O)O)C(F)F (configuration not stated) [EFLORNITHINE] |  |  |  |  | 22.9 |  |
| CC(C)(C)S[C@@H]1OC(=O)C[C@@H]1NC(=O)CN1C(=O)[C@@H](COC(=O)Nc2ccc(Cl)cc2C(F)(F)F)N=C(c2ccccc2)c2ccccc21 | < 30 |  |  |  |  |  |
| O=C(CN1C(=O)[C@@H](COC(=O)Nc2ccc(Cl)cc2C(F)(F)F)N=C(c2ccccc2)c2ccccc21)N[C@H]1CC(=O)OC1O (some centres not stated) |  |  | > 100 | 4 |  | 30 |
| CC(C)(C)S[C@H]1OC(=O)C[C@@H]1NC(=O)CN1C(=O)[C@@H](COC(=O)Nc2ccc(Cl)cc2C(F)(F)F)N=C(c2ccccc2)c2ccccc21 | > 50 | 0.7 | 28.5 | 8.2 | 14.2 |  |
| CC(C)C[C@H](NC(=O)[C@H]1O[C@@H]1C(=O)O)C(=O)NCCCCN=C(N)N [E-64] |  |  | 9.3 | 40.3 |  |  |
| O=C(CN1C(=O)[C@@H](COC(=O)Nc2ccc(Cl)cc2C(F)(F)F)N=C(c2ccccc2)c2ccccc21)N[C@H]1CC(=O)O[C@H]1OCc1ccccc1 | < 30 |  |  |  |  |  |
